An excerpt weighted towards active compounds, which were near 2.3% of everything screened.
Rpn11 inh – Rpn11 (PSMD14) deubiquitinase inhibitors, primary screen, biochemical, fluorescence polarization, uHTS | 26S proteasome non-ATPase regulatory subunit 14 (Homo sapiens), O00487 | inhibition, % at 20 µM | human 26S proteasome, Ub4-pepOG fluorescence polarization; 20S core pre-blocked with epoxomicin | AID 588493, 2011 | 360,000 compounds, 0.59% hits;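 active means inhibition at 20 µM, scaled to each plate's controls, above about 33%, limit read from the data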
Target sequence (O00487 whole entry, looked up): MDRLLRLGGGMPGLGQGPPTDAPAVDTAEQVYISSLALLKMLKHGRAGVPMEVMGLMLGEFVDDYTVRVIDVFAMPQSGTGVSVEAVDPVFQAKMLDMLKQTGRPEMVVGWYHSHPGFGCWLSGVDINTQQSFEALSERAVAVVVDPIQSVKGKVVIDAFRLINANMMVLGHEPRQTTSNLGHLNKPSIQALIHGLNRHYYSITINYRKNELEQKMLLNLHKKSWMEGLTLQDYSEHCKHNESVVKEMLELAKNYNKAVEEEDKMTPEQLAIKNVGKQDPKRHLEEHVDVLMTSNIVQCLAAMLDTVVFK
HNF4A DNA FP – change in binding of human HNF4A to DNA, primary screen, biochemical, fluorescence polarization, FITC-DNA. Hepatocyte nuclear factor 4-alpha (Homo sapiens), P41235. 1 h. activity change, % at 10 µM. 360,000 compounds, 0.3% hits. AID 1224865, 2016; in the data active means activity change above about 30%, passing the limit was not always enough
Myeloid diff MLP – induction of myeloid progenitor differentiation, primary screen, cell-based, flow cytometry, MLPCN library. ER-HoxA9 myeloid progenitors, lysozyme-GFP differentiation. calls only at 10 µM. 360,000 compounds, 1% hits. AID 624256, 2012;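 active means normalized GFP-positive differentiation at or above the plate's own cutoff, the solvent-only control mean plus 3 SD; inconclusive means no clear call, values can overlap the other calls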;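 further: cells exposed to compound for four days before flow analysis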
CSN inh – inhibitors of CSN-mediated cullin deneddylation, primary screen, biochemical, fluorescence polarization, uHTS | COP9 signalosome complex subunit 5 (Homo sapiens), Q92905 | Purified CSN, SCF-Nedd8-OG deneddylation | inhibition, % at 12.5 µM | 360,000 compounds, 0.38% hits | AID 651999, 2013;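 active means pattern-corrected inhibition above about 35%, with an unprinted fluorescence ratio check between 0.5 and 1.5, limit read from the data, passing the limit was not always enough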
Target sequence (Q92905 whole entry, looked up, one chain of several): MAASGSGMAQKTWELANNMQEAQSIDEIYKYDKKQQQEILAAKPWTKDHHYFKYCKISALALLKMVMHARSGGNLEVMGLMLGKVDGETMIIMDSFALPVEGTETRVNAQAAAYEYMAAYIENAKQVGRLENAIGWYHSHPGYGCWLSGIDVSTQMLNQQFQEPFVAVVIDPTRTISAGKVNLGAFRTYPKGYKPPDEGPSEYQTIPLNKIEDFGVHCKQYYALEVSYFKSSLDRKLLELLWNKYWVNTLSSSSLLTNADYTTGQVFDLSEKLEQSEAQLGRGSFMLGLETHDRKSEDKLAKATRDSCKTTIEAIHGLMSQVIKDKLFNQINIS
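Test system: purified human Csn5 enzyme expressed in HEK293T cells. Amount: 0.24 nM enzyme. Reagent: SCFSkp2-Nedd8OG substrate at 10 nM final. Schedule: 90 min incubation of compound, enzyme and substrate at room temperature. Detection: fluorescence polarization. Read-out: % inhibition of substrate cleavage by Csn5.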
TPT1 inh – Candida albicans TPT1 enzyme inhibitors, primary screen, biochemical, fluorescence polarization | AID 1962, 2009 | tRNA 2'-phosphotransferase TPT1 (Candida albicans SC5314) | inhibition, % at 5 µM | 300,000 compounds, 0.81% hits | recombinant caTPT1, FP RNA substrate dephosphorylation;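 active means inhibition above the mean of all tested compounds plus 3 SD, set per screening campaign, cut at about 24% in these data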
Myeloid diff CP1 – inducers of myeloid progenitor differentiation, confirmation, cell-based, GFP/Mac1 flow cytometry, cherry pick 01; 2,300 compounds, 2% hits; shares compounds with Myeloid diff MLP; calls only; AID 651706, 2012; ER-HoxA9 myeloid progenitors, GFP/Mac1 double-positive flow;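 active means share of green or green-and-red cells above 9 and 9% in run 1 or 4 and 3% in run 2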
GFP autofluor – compound fluorescence in myeloid differentiation counter-screen. ER-HoxA9 myeloid progenitors, no estrogen, GFP autofluorescence flow cytometry; vehicle wells 0%, positive control 100%. shares compounds with Myeloid diff MLP. AID 651707. fluorescence response, % (test concentration not listed). 2,300 compounds, 7.4% hits;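 active means over 5% cells positive for green fluorescent reporter, or over 2% positive for both it and APC stain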
Calls only.

For C[C@@H]1O[C@H](CCc2cccc(Cl)c2)CC2=C1C(=O)OC(C)(C)O2 the results were HNF4A DNA FP inactive, Myeloid diff MLP inactive and CSN inh inactive.
`O=C(CCl)N1N=C(c2ccco2)CC1c1ccco1` (stereo not drawn) gave Rpn11 inh inactive, HNF4A DNA FP inactive, Myeloid diff MLP inconclusive, CSN inh inactive and TPT1 inh inactive.
`CC(C)(C)NS(=O)(=O)c1ccc(CCC(=O)Nc2ccc3c(c2)OCO3)cc1` gave Rpn11 inh inactive, HNF4A DNA FP inactive, Myeloid diff MLP active, CSN inh inactive, TPT1 inh inactive, Myeloid diff CP1 inactive and GFP autofluor inactive.
Screening COc1cc(-n2c(N)c(C(=O)NCc3ccco3)c3nc4ccccc4nc32)cc(OC)c1OC returned Rpn11 inh inactive, HNF4A DNA FP inactive, Myeloid diff MLP inactive, CSN inh inactive and TPT1 inh inactive.
Screening OC(CCN1CCOCC1)c1ccccc1 (stereo not drawn) returned Rpn11 inh inactive, HNF4A DNA FP inactive, Myeloid diff MLP inactive, CSN inh inactive and TPT1 inh inactive.
Screening COc1cccc(C(c2nnnn2C2CCCC2)N2CCN(C/C=C/c3ccccc3)CC2)c1OC (stereo not drawn) returned Rpn11 inh inactive, HNF4A DNA FP inactive, Myeloid diff MLP inactive and CSN inh inactive.
For O=[N+]([O-])CC(c1ccccc1)c1c[nH]c2ccccc12 (stereo not drawn) the results were Rpn11 inh inactive, HNF4A DNA FP inactive, Myeloid diff MLP active, CSN inh inactive, TPT1 inh inactive, Myeloid diff CP1 inactive and GFP autofluor inactive.
Screening COc1cccc(C(=O)Nc2ncc3c(n2)CC(c2ccc(OC)cc2OC)CC3=O)c1 (stereo not drawn) returned Rpn11 inh inactive, HNF4A DNA FP inactive, Myeloid diff MLP inactive, CSN inh inactive, TPT1 inh inactive, Myeloid diff CP1 inactive and GFP autofluor inactive.
For OCCN1CCN(c2ncnc3c2ncn3[C@H]2CN(Cc3cccc(C(F)(F)F)c3)C[C@@H](CO)O2)CC1 the results were Rpn11 inh inactive, HNF4A DNA FP inactive, Myeloid diff MLP inactive and CSN inh inactive.
COc1cccc(N2CCc3c(C)nc4ccc(Cl)cc4c32)c1 was read as Rpn11 inh inactive, HNF4A DNA FP inactive, Myeloid diff MLP inconclusive and CSN inh inactive.
O=C(c1cc[n+]([O-])cc1)N1CCCC(N2CCN(c3cccc(C(F)(F)F)c3)CC2)C1 (stereo not drawn) was read as Rpn11 inh inactive, HNF4A DNA FP inactive, Myeloid diff MLP inactive, CSN inh inactive and TPT1 inh inactive.
Screening CN1CCN(C(=O)c2ccc(-c3ccc(F)c(F)c3)c3ccoc23)CC1 returned Rpn11 inh inactive, HNF4A DNA FP inactive, Myeloid diff MLP inactive and CSN inh inactive.
CCN(CC)c1ccc(N=Nc2nn(C)c(C)c2[N+](=O)[O-])cc1 was read as Rpn11 inh inactive, HNF4A DNA FP inactive, Myeloid diff MLP inactive, CSN inh inactive and TPT1 inh inactive.
`OC1(CN2CCOCC2)C2CN3CCN(C2)CC1(c1ccccc1)C3` (stereo not drawn) gave Rpn11 inh inactive, HNF4A DNA FP inactive, Myeloid diff MLP active, CSN inh inactive, TPT1 inh inactive, Myeloid diff CP1 inactive and GFP autofluor inactive.
Screening CN1C(=O)c2ccc(N3CCCC3)cc2C1=O returned Rpn11 inh inactive, HNF4A DNA FP inactive, Myeloid diff MLP inactive, CSN inh inactive and TPT1 inh inactive.
For O=c1cc(-c2ccc(O)cc2)oc2c(O)c(O)c(O)c(O)c12 the results were Rpn11 inh inactive, HNF4A DNA FP inactive, Myeloid diff MLP inactive, CSN inh inactive, TPT1 inh inactive, Myeloid diff CP1 inactive and GFP autofluor inactive.
CO/N=C\CC(=O)Nc1ccc(F)cc1 was read as Rpn11 inh inactive, HNF4A DNA FP inactive, Myeloid diff MLP inactive, CSN inh inactive and TPT1 inh inactive.
Screening Cc1nc2cc(Oc3nc(NCCN(C)C)nc4ccsc34)ccc2s1 returned Rpn11 inh inactive, HNF4A DNA FP inactive, Myeloid diff MLP active, CSN inh inactive, Myeloid diff CP1 inactive and GFP autofluor inactive.
CS(=O)(=O)N1CCC(C(=O)Nc2cc(Cl)c(Cl)cc2Cl)CC1 was read as Rpn11 inh inactive, HNF4A DNA FP inactive, Myeloid diff MLP inactive, CSN inh inactive, TPT1 inh inactive, Myeloid diff CP1 inactive and GFP autofluor inactive.
For O=C(/C=C/[C@H]1O[C@@H](n2ccc(=O)[nH]c2=O)[C@H](O)[C@@H]1O)NCc1cccs1 the results were Rpn11 inh inactive, HNF4A DNA FP inactive, Myeloid diff MLP inactive and CSN inh inactive.
Screening COC(=O)c1ccccc1NC(=O)CN1C(=O)C2CCCN2c2ncc(Cl)cc21 (stereo not drawn) returned TPT1 inh inactive.
`Nc1nnc(COc2ccc(Br)cc2Br)s1` gave Rpn11 inh inactive, HNF4A DNA FP inactive, Myeloid diff MLP inactive, CSN inh inactive and TPT1 inh inactive.
COc1cc(OC)cc(-c2c(Sc3ccccc3)c3cc(-c4ccc(SC)cc4)ccc3n2C)c1 was read as HNF4A DNA FP inactive, Myeloid diff MLP inactive and CSN inh inactive.
For CN(C)CCCNc1nc(-c2ccccc2)c2c(c1C#N)CC(C)(C)OC2 the results were Rpn11 inh inactive, HNF4A DNA FP inactive, Myeloid diff MLP inactive, CSN inh inactive and TPT1 inh inactive.
COc1cc2c(cc1OC)CN(CC(=O)NC(=O)NCc1ccccc1)CC2 was read as Rpn11 inh inactive, HNF4A DNA FP inactive, Myeloid diff MLP active, CSN inh inactive, TPT1 inh inactive, Myeloid diff CP1 inactive and GFP autofluor inactive.
Screening CC1(c2ccccc2)NC(=O)N(CC(=O)Nc2ccc3c(c2)CCC3)C1=O (stereo not drawn) returned Rpn11 inh inactive, HNF4A DNA FP inactive, Myeloid diff MLP inactive and CSN inh inactive.
